Two compounds from ChEMBL document CHEMBL1130185, “Search for DNA repair inhibitors: selective binding of nucleic bases-acridine conjugates to a DNA duplex containing an abasic site” (J Med Chem, 1997) can be followed below.

By pKa is commonly meant the negative logarithm of the acid dissociation constant. Low values mean a stronger acid or weaker base, high ones a weaker acid or stronger base.

The nature of data set [1]: Deprotonation equilibrium constant for compound was determined. The format is ADME. In outline: (§1)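 pKa values were determined by potentiometric titration of the acridine ligand at 5 × 10^-4 M across pH 2-12. The distribution of nonprotonated, mono-, bi- and higher protonated species was estimated graphically from the titration curves.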
The nature of data set [2]: Deprotonation equilibrium constant for compound was determined at pH<4. The format is ADME. In short, it runs like this: as §1

On to `COc1ccc2nc3cc(Cl)ccc3c(NCCCNCCCN)c2c1`, for which the pKa in data set [1] is 10.
Consider `COc1ccc2nc3cc(Cl)ccc3c(NCCCNCCCNCCn3cnc4c(N)nc(N)nc43)c2c1`, for which the pKa in data set [2] came out at 4; in data set [1], 9.8.
